Experimental findings from the array DNA melting data of Ke et al. (doi:10.1101/2024.01.08.574731) are described below.

Series [1] can be described thus: melting temperature; fluorescence melt of hairpins on a sequencing array, two-state fit, raised by 9.35 °C to match UV melts. The note with it: sodium 0.088 M. The essentials:
(§1)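 To match UV melts, fitted temperatures were raised by 9.35 °C. These fits were bootstrapped two-state models that gave melting temperature and folding enthalpy, combined by inverse variance over four replicates. The input was normalised Cy3 fluorescence of library hairpins with annealed Cy3 and quencher oligos on a sequenced MiSeq flow cell, imaged in 50 mM Na-HEPES pH 8.0, 25 mM NaCl in 2.5 °C steps up to 60 °C.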

Series [2] is described as follows: folding enthalpy; higher = less favourable; fluorescence melt of hairpins on a sequencing array, two-state fit. The note with it: sodium 0.088 M. The essentials: as §1

As for ATAACGAAAGTTAT (((((....))))), in series [1], the Tm was determined as 46.3 °C. For the same sequence, the folding enthalpy in series [2] was -15.2 kcal/mol.
Regarding GTGGGCCGAAAGGCCAC (((.(((....)))))), the Tm in series [1] amounted to 64.9 °C. For the same sequence, in series [2], the folding enthalpy is -10.7 kcal/mol.
Regarding GATCCACCGATGGATC ((((((....)))))), the Tm in series [1] was 49.2 °C. For the same sequence, the folding enthalpy in series [2] was -36.7 kcal/mol.
Taken in the same sequence, the figures for GAGTTGGGAAACCAACCC (.(((((....))))).) were 40.5 °C and -13.8 kcal/mol.
For GATCACTCGGTGATC ((((((...)))))), in that order: 58.9 °C and -37.8 kcal/mol.
Taken in the same sequence, the figures for GTATACGAAAGTATATAC ((((((....)))..))) were 34.7 °C and -14.4 kcal/mol.
GACTGAGGAAACTCAGTC (((((((....))))))): in series [1], the Tm was 61.5 °C. The folding enthalpy in series [2] is -34.8 kcal/mol.
Take GGTCTTCGAAAGAAACC (((.(((....)))))): the Tm in series [1] worked out at 32.9 °C. In addition, the folding enthalpy in series [2] was -18.4 kcal/mol.
Regarding GGTTACGAAAGTACGACC ((((((....)))..))), the Tm in series [1] turned out to be 31.4 °C. Moreover, the folding enthalpy in series [2] was -14.9 kcal/mol.
For GTGATCGAAAGATCAC ((((((....)))))), in that order: 67.4 °C and -37.1 kcal/mol.
Turning to GTTGTCGGAAACGACAAC (((((((....))))))), the Tm in series [1] came to 67 °C. Moreover, the folding enthalpy in series [2] is -34.6 kcal/mol.
On to GGAGAAACGAAAGTTTCC (((..(((....)))))), for which, in series [1], the Tm came to 37.7 °C. The folding enthalpy in series [2] is -14.1 kcal/mol.
For GTTTATGGAAACATAAAC (((((((....))))))), in that order: 50 °C and -38.1 kcal/mol.
In the case of GATCACTTCTGTGATC ((((((....)))))), the Tm in series [1] worked out at 58.9 °C. For the same sequence, in series [2], the folding enthalpy was -38.4 kcal/mol.
On to GATCAGTTGACTGATC ((((((....)))))), for which the Tm in series [1] amounted to 53.5 °C. The folding enthalpy in series [2] was -37.3 kcal/mol.
Taken in the same sequence, the figures for GCTAACACGAAAGTGAGC (((..(((....)))))) were 39.4 °C and -20.2 kcal/mol.
With GATCAGCTCCCTGATC ((((((....)))))), the Tm in series [1] stood at 49.1 °C. In addition, the folding enthalpy in series [2] is -32.3 kcal/mol.
GCTCCTCGAAAGAGTAGC (((.(((....))).))): in series [1], the Tm was determined as 45.5 °C. Moreover, in series [2], the folding enthalpy was -32.1 kcal/mol.
For GCCGTTTCGAAAGAAGGC (((..(((....)))))), in that order: 44.3 °C and -22.4 kcal/mol.
Taken in the same sequence, the figures for GTGTCCACGAAAGTGCAC (((..(((....)))))) were 39.3 °C and -15.1 kcal/mol.
Taken in the same sequence, the figures for GTACCGGGAAACCGGCAC ((.((((....)))).)) were 47.9 °C and -17.7 kcal/mol.
Regarding GATTCCCGAAAGGGATC (((.(((....)))))), the Tm in series [1] came to 47.3 °C. For the same sequence, the folding enthalpy in series [2] is -13.1 kcal/mol.
GACAGTGGAAACGCTGTC (((((.(....).))))): in series [1], the Tm stood at 52.1 °C. In addition, the folding enthalpy in series [2] is -40.9 kcal/mol.
In the case of GCAAGGGGAAACCCTTAC (.(((((....))))).), in series [1], the Tm came to 33.6 °C. Also, the folding enthalpy in series [2] is -14.3 kcal/mol.
Taken in the same sequence, the figures for GTGACCGAAAGGTGGCAC ((((((....)))..))) were 40.7 °C and -16.3 kcal/mol.
For GTGCCTCGAAAGAGACAC (((.(((....))).))), in that order: 52.6 °C and -42.5 kcal/mol.
For GCTCTGCGAAAGCGGTGC ((.(.((....)).).)), in that order: 54.4 °C and -19 kcal/mol.
Take GATCTGAAAACAGATC ((((((....)))))): the Tm in series [1] amounted to 42.8 °C. Moreover, the folding enthalpy in series [2] is -27.5 kcal/mol.
On to GCGTTGCGAAAGCCATGC ((.(.((....)).).)), for which, in series [1], the Tm was found to be 40.2 °C. In addition, the folding enthalpy in series [2] is -25.4 kcal/mol.
Consider GCGGCGCGAAAGCCCAGC ((.(.((....)).).)), for which the Tm in series [1] came out at 53 °C. In addition, the folding enthalpy in series [2] was -15.3 kcal/mol.
Taken in the same sequence, the figures for GGAATGGGAAACCACTCC (((.(((....))).))) were 33.7 °C and -33.6 kcal/mol.
Turning to GAGCGAGGAAACCCGCTC (((((.(....).))))), in series [1], the Tm came out at 54.7 °C. The folding enthalpy in series [2] was -32.5 kcal/mol.
Regarding GGCAATGGAAACATTACC ((.((((....)))).)), the Tm in series [1] was 37.3 °C. Besides, the folding enthalpy in series [2] was -26.7 kcal/mol.
Turning to GATCTAACTGTAGATC ((((((....)))))), the Tm in series [1] is 39.1 °C. Further, the folding enthalpy in series [2] was -24.2 kcal/mol.
Consider GAAATTGGAAACAGTTTC ((((.((....)).)))), for which the Tm in series [1] worked out at 34.2 °C. In series [2], the folding enthalpy is -26.4 kcal/mol.
Consider GACCGCCCGAAAGGGGTC (((..(((....)))))), for which the Tm in series [1] was found to be 42.3 °C. For the same sequence, the folding enthalpy in series [2] is -15.4 kcal/mol.
With GGGACGGGAAACTGTCCC (((((.(....).))))), the Tm in series [1] was 57.8 °C. For the same sequence, the folding enthalpy in series [2] was -39.8 kcal/mol.
Consider GGTCGAGGAAACTCGATC (.(((((....))))).), for which the Tm in series [1] was 52.2 °C. Further, the folding enthalpy in series [2] is -30.7 kcal/mol.
Regarding GGGGCAGGAAACCGCCCC (((((.(....).))))), the Tm in series [1] amounted to 63.8 °C. Also, the folding enthalpy in series [2] is -30.3 kcal/mol.
On to GTTGGGCGAAAGCCAAC (((.(((....)))))), for which, in series [1], the Tm came to 53 °C. Besides, the folding enthalpy in series [2] was -17.5 kcal/mol.
Taken in the same sequence, the figures for GTATGCGAAAGCAAATAC ((((((....)))..))) were 37.7 °C and -16.7 kcal/mol.
Taken in the same sequence, the figures for GCGTAGCGAAAGCTGAGC ((..(((....)))..)) were 54.4 °C and -16 kcal/mol.
For GGGGTGGGAAACTGCCCC ((((..(....)..)))), in that order: 51.7 °C and -30.2 kcal/mol.
For GTCTCCGAAAGGAATGAC ((((((....)))..))), the Tm in series [1] is 35.2 °C. In series [2], the folding enthalpy was -20.7 kcal/mol.
Taken in the same sequence, the figures for GCCCGCGAAAGCGATGGC ((((((....)))..))) were 62 °C and -19.8 kcal/mol.
Take GTTAGGGGAAACCCTAAC (((((((....))))))): in series [1], the Tm is 57.9 °C. Also, the folding enthalpy in series [2] is -40.5 kcal/mol.
Turning to GCTAGCGAAAGCTTTAGC ((((((....)))..))), the Tm in series [1] is 40.5 °C. Also, the folding enthalpy in series [2] was -14 kcal/mol.
Taken in the same sequence, the figures for GAAGGCCGAAAGGCTTC (((.(((....)))))) were 48.7 °C and -15.6 kcal/mol.
Taken in the same sequence, the figures for GTATAATCGAAAGATTAC (((..(((....)))))) were 30 °C and -10.9 kcal/mol.
Consider GGGTGTGAAAACACCC ((((((....)))))), for which the Tm in series [1] came out at 69 °C. In series [2], the folding enthalpy is -34.4 kcal/mol.
Regarding GCTCTTCGAAAGAACAGC (((.(((....))).))), the Tm in series [1] turned out to be 34.7 °C. In addition, the folding enthalpy in series [2] is -22.2 kcal/mol.
For GACTACGAAAGTAGGGTC ((((((....)))..))), in that order: 46.7 °C and -16.5 kcal/mol.
As to GGTCAGGGAAACCCAACC (((..((....))..))), the Tm in series [1] was 29 °C. Besides, the folding enthalpy in series [2] was -9.32 kcal/mol.
Consider GGTCAGGGAAACCCGACC ((((.((....)).)))), for which the Tm in series [1] turned out to be 50.2 °C. The folding enthalpy in series [2] was -32.6 kcal/mol.
On to GTGGGTCGAAAGACTCAC (((.(((....))).))), for which, in series [1], the Tm was 59 °C. Also, the folding enthalpy in series [2] was -40.4 kcal/mol.
For GATGGGGGAAACCCCATC (((((((....))))))), in that order: 65.4 °C and -31.2 kcal/mol.
For GCGGCGGACCGC ((((....)))), in that order: 54.9 °C and -22.6 kcal/mol.
Taken in the same sequence, the figures for GAAGACGAAAGTCTATTC ((((((....)))..))) were 30.5 °C and -11.4 kcal/mol.
Turning to GTTGGCGAAAGCCACAAC ((((((....)))..))), in series [1], the Tm turned out to be 33.8 °C. The folding enthalpy in series [2] is -8.33 kcal/mol.
In the case of GTAATCGAAAGATGTAC ((((((....))).))), the Tm in series [1] was 30.8 °C. Besides, the folding enthalpy in series [2] was -16.9 kcal/mol.
On to GGCGATGGAAACATCACC ((.((((....)))).)), for which the Tm in series [1] is 46.2 °C. In series [2], the folding enthalpy is -30.3 kcal/mol.
Taken in the same sequence, the figures for GATCGTATCAACGATC ((((((....)))))) were 55 °C and -35.5 kcal/mol.
Regarding GATCTCTCACGAGATC ((((((....)))))), the Tm in series [1] worked out at 51.6 °C. In addition, the folding enthalpy in series [2] was -37.2 kcal/mol.
On to GCTGCGCGAAAGCGCCGC ((.((((....)))).)), for which the Tm in series [1] was 63.1 °C. Moreover, the folding enthalpy in series [2] is -15.3 kcal/mol.
Take GATTGCGAAAGCATATC ((((((....))).))): the Tm in series [1] was determined as 42.9 °C. Also, the folding enthalpy in series [2] is -16.5 kcal/mol.
In the case of GCCGATACGAAAGTAGGC (((..(((....)))))), the Tm in series [1] worked out at 49.3 °C. Further, in series [2], the folding enthalpy was -33 kcal/mol.
GATCCATTGGTGGATC ((((((....)))))): the Tm in series [1] turned out to be 53 °C. For the same sequence, the folding enthalpy in series [2] was -44.4 kcal/mol.
Taken in the same sequence, the figures for GCCGCGTCGAAAGACGGC (((..(((....)))))) were 56.9 °C and -9.58 kcal/mol.
Taken in the same sequence, the figures for GACCACGGAAACGCGGTC ((((.((....)).)))) were 53.2 °C and -49 kcal/mol.
Taken in the same sequence, the figures for GACTCGCGAAAGCGGTC (((.(((....)))))) were 51.8 °C and -14.3 kcal/mol.
With GCTCCCGAAAGGGCAGC ((((((....))).))), the Tm in series [1] was found to be 55.2 °C. Besides, the folding enthalpy in series [2] is -30.2 kcal/mol.
Consider GATACACGAAAGTGGATC (((.(((....))).))), for which the Tm in series [1] came out at 56.6 °C. Moreover, in series [2], the folding enthalpy is -37.4 kcal/mol.
As for GTAGGCCGAAAGGCTAC (((.(((....)))))), the Tm in series [1] stood at 50.6 °C. The folding enthalpy in series [2] was -15.1 kcal/mol.
For GCGAACGGAAACGTTTGC ((.((((....)))).)), the Tm in series [1] was 56.4 °C. The folding enthalpy in series [2] was -46.8 kcal/mol.
